ChEMBL document CHEMBL5104221, “ATP Mimetic Attack on the Nucleotide-Binding Domain to Overcome ABC Transporter Mediated Chemoresistance” (ACS Med Chem Lett, 2022)
Calls of active or inactive are those of the source. The rule behind the calls is not given here.

How the values were obtained:
HCT-116 [1] = assay: Cytotoxicity against human HCT-116 cells assessed as reduction on cell viability at 100 uM incubated for 48 hrs in presence of paclitaxel by MTT assay; format: functional, cell-based
How it was run: (§1)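 Wild-type HCT116 cells were exposed for 48 h in OptiMEM, with or without paclitaxel. Viability was read by MTT and normalised to wells containing 0.5% DMSO, taken as 100%.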

HCT116tax = assay: Cytotoxicity against paclitaxel-resistant human HCT116tax cells assessed as reduction on cell viability at 100 to 200 uM incubated for 48 hrs in presence of paclitaxel by MTT assay; format: functional, cell-based; conditions: dose 100-200 µM
[2] = Cytotoxicity against human HEK293 cells incubated for 48 hrs by MTT assay; format: toxicity, cell-based
HCT-116 [3] = assay: Cytotoxicity against in human HCT-116 cells overexpressing human BCRP assessed as DNA damage by measuring fluorescence intensity at 100 uM incubated for 30 mins by Hoechst 33342 staining accumulation assay; format: functional, cell-based
How it was run: (§2)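 Hoechst 33342 retention measured in paclitaxel-resistant HCT116tax cells and in HCT116 cells transfected with MDR1- or BCRP-expressing plasmids. The dye was read by its blue fluorescence without washing. Tariquidar (1 μM) and sodium orthovanadate (500 μM) served as reference inhibitors. Accumulation is expressed relative to the vanadate-induced fluorescence difference, set as 100%.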

HCT-116 [4] = assay: Cytotoxicity against human HCT-116 cells overexpressing human MDR1 incubated for 48 hrs by MTT assay; format: functional, cell-based; conditions: HCT-116, 48 h
[5] = Cytotoxicity against paclitaxel-resistant human HCT116tax cells incubated for 48 hrs by MTT assay; format: functional, cell-based
HCT-116 [6] = assay: Cytotoxicity against human HCT-116 cells overexpressing human MDR1 assessed as DNA damage by measuring fluorescence intensity at 100 uM incubated for 30 mins by Hoechst 33342 staining accumulation assay; format: functional, cell-based; how it was run: as §2
HCT-116 [7] = assay: Cytotoxicity against human HCT-116 cells overexpressing human BCRP incubated for 48 hrs by MTT assay; format: functional, cell-based; conditions: HCT-116, 48 h
[8] = Cytotoxicity against paclitaxel-resistant human HCT116tax cells assessed as DNA damage by measuring fluorescence intensity incubated for 30 mins by Hoechst 33342 staining accumulation assay; format: functional, cell-based; conditions: 0.5 h; how it was run: as §2
HCT-116 [9] = assay: Cytotoxicity against human HCT-116 cells incubated for 48 hrs by MTT assay; format: functional, cell-based; conditions: HCT-116, 48 h; how it was run: as §1

Compound | Activity (HCT-116 [1]) | Activity (HCT116tax) | EC50 at 48 h [2] | Activity (HCT-116 [3]) | EC50 (HCT-116 [4]) | EC50 [5] | Activity (HCT-116 [6]) | EC50 (HCT-116 [7]) | IC50 [8] | EC50 (HCT-116 [9])
Nc1ncnc2c1ncn2COCCO | Active | Active | > 100 µM | Active | > 100 µM | > 100 µM | Active | > 100 µM | 7.3 µM | > 100 µM
CC(C)[C@@H]1NC(=O)[C@@H]2CCCN2C1=O | Active | Active | > 100 µM | Active | > 100 µM | > 100 µM | Active | > 100 µM | 6.2 µM | > 100 µM
NC(=O)c1ncn([C@@H]2O[C@H](CO)[C@@H](O)[C@H]2O)c1N [ACADESINE] | Active | Active | > 100 µM | Active | > 100 µM | > 100 µM | Active | > 100 µM | 5.3 µM | > 100 µM
Nc1ncnc2c1ncn2[C@@H]1O[C@H](COP(=O)(O)O)[C@@H](O)[C@H]1O [ADENOSINE PHOSPHATE] | Active | Active | > 100 µM | Active | > 100 µM | > 100 µM | Active | > 100 µM | 3.2 µM | > 100 µM
NC(=O)c1ncn([C@@H]2O[C@H](CO)[C@@H](O)[C@H]2O)n1 [RIBAVIRIN] | Active | Active | > 100 µM | Active | > 100 µM | > 100 µM | Active | > 100 µM | 5 µM | > 100 µM
ORTHOVANADATE | – | – | – | Active | – | – | Active | – | – | –
